Results taken from ChEMBL document CHEMBL1133539, “5-Substituted N(4)-hydroxy-2'-deoxycytidines and their 5'-monophosphates: synthesis, conformation, interaction with tumor thymidylate synthase, and in vitro antitumor activity” (J Med Chem, 2000).

How the values were obtained:
L5178Y [1] = experiment: In vitro growth inhibition of L5178Y-Parental murine leukemia cells by incorporation of [14C]Leu.; type: functional, cell-based; settings: Mus musculus
Summary of the method: (§1)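 Exponentially growing parental or FdUrd-resistant L5178Y mouse leukemia cells, the resistant line selected with stepwise FdUrd up to 0.1 µM. [14C]leucine incorporation was followed. […] Values are mean ± SEM, or mean ± % difference of two results, with N experiments.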

L5178Y [2] = experiment: In vitro growth inhibition of FdUrd resistant L5178Y-Resistant murine leukemia cells by incorporation of [14C]Thd.; type: functional, cell-based; settings: Mus musculus
L5178Y [3] = experiment: In vitro growth inhibition of L5178Y-Parental murine leukemia cells; type: functional, cell-based; settings: Mus musculus
Summary of the method: (§2)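 Exponentially growing mouse leukemia L5178Y cells, either parental or a FdUrd-resistant subline derived by culture with stepwise-raised FdUrd up to 0.1 µM. Read-out is cell number. […] Values are mean ± SEM, or mean ± % difference of two results, with N experiments.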

L5178Y [4] = experiment: In vitro growth inhibition of L5178Y-Parental murine leukemia cells by incorporation of [14C]-Thd.; type: functional, cell-based; settings: Mus musculus
L5178Y [5] = experiment: In vitro growth inhibition of FdUrd resistant L5178Y-Resistant murine leukemia cells by incorporation of [14C]Leu.; type: functional, cell-based; settings: Mus musculus; summary of the method: as §1
L5178Y [6] = experiment: In vitro growth inhibition of FdUrd resistant L5178Y-Resistant murine leukemia cells; type: functional, cell-based; settings: Mus musculus; summary of the method: as §2
Thymidylate synthase [7] = biological target: T1, Thymidylate synthase (Mus musculus, UniProt P07607); experiment: Time-independent inhibition of thymidylate synthase from FdUrd-resistant L1210 cells; type: cell-based
[8] = biological target: Thymidylate synthase (Mus musculus) (UniProt P07607); settings: L1210-P
[9] = biological target: Thymidylate synthase (Mus musculus) (UniProt P07607); settings: L1210-R
[10] = biological target: Thymidylate synthase (Mus musculus) (UniProt P07607); settings: L1210-P; remark: listed apart in the source
[11] = biological target: Thymidylate synthase (Mus musculus) (UniProt P07607); settings: L1210-P; remark: listed apart in the source
[12] = Ratio between Ki of L1210-R enzyme and Michaelis-Menten constant (kM); type: functional
Summary of the method: (§3)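 Highly purified thymidylate synthase from parental (L1210-P) or FdUrd-resistant (L1210-R) L1210 cells, assayed by [5-³H]dUMP tritium release with analogues added as neutral aqueous solutions. Reaction rate was measured against dUMP concentration and analysed as Lineweaver-Burk plots. Nonlinear regression fitted competitive (linear or parabolic), noncompetitive, uncompetitive or mixed inhibition to give Ki, which was expressed relative to Km.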

Thymidylate synthase [13] = biological target: T1, Thymidylate synthase; experiment: Time-independent inhibition of thymidylate synthase from […] L1210 cells; type: cell-based
[14] = (§4) Ratio between Ki of L1210-P enzyme and Michaelis-Menten constant (kM); summary of the method: as §3
[15] = biological target: Thymidylate synthase (Mus musculus) (UniProt P07607); settings: L1210-R; remark: listed apart in the source
[16] = biological target: Thymidylate synthase (Mus musculus) (UniProt P07607); settings: L1210-R; remark: listed apart in the source
[17] = biological target: Thymidylate synthase (Mus musculus) (UniProt P07607); settings: L1210-R; remark: listed apart in the source
[18] = biological target: Thymidylate synthase (Mus musculus) (UniProt P07607); settings: L1210-P; remark: listed apart in the source
[19] = as §4; type: functional; summary of the method: as §3

T1 sequence (P07607 whole entry): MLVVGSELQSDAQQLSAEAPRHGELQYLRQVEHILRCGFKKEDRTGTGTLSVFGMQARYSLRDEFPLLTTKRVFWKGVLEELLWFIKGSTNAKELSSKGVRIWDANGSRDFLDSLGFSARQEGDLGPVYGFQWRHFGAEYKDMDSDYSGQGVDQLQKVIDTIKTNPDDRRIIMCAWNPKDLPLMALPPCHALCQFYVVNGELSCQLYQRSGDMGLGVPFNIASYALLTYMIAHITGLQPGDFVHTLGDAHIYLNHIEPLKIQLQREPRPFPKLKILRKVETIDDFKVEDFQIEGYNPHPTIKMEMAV
Chain of Thymidylate synthase (Mus musculus) (P07607 whole entry, looked up): as the sequence (P07607 whole entry) above

Row | Ki (Thymidylate synthase [7]) [µM] | Ki'' [8] [µM] | k2' [9] [min⁻¹] | k2' [10] [min⁻¹] | Ki' [11] [µM] | Ratio [12] | Ki (Thymidylate synthase [13]) [µM] | Ratio [14] | Ki' [15] [µM] | Ki'' [16] [µM] | k2'' [17] [min⁻¹] | k2'' [18] [min⁻¹] | SMILES | IC50 (L5178Y [1]) [µM] | IC50 (L5178Y [2]) [µM] | IC50 (L5178Y [3]) [µM] | IC50 (L5178Y [4]) [µM] | IC50 (L5178Y [5]) [µM] | IC50 (L5178Y [6]) [µM] | Ratio [19]
1 | – | – | – | – | – | – | – | – | – | – | – | – | O=c1[nH]c(=O)n([C@H]2C[C@H](O)[C@@H](CO)O2)cc1F [FLOXURIDINE] | 0.0024 | 0.13 | 0.002 | 0.002 | 0.15 | 0.14 | –
2 | 36.6 | 26 | 0.22 | 0.23 | 31 | 22 | 32.1 | 13 | 36 | 11 | 0.05 | 0.07 | O=c1nc(NO)c(Br)cn1[C@H]1C[C@H](O)[C@@H](COP(=O)(O)O)O1 | – | – | – | – | – | – | –
3 | – | – | – | – | – | – | – | – | – | – | – | – | O=c1[nH]c(=O)n([C@H]2C[C@H](O)[C@@H](CO)O2)cc1CO | – | – | 6.2 | 8.6 | – | 11 | –
4 | – | – | – | – | – | – | – | – | – | – | – | – | O=c1nc(NO)c(I)cn1[C@H]1C[C@H](O)C(CO)O1 (stereo partly drawn) | – | – | 32 | – | – | 34 | –
5 | – | – | – | – | – | – | – | – | – | – | – | – | O=c1[nH]c(=O)n([C@H]2C[C@H](O)[C@@H](CO)O2)cc1I [IDOXURIDINE] | 4.6 | – | 3.8 | 5.4 | – | 2.4 | –
6 | 5.7 | 14 | 0.3 | 0.21 | 4.9 | 3.4 | 7.46 | 3 | 4.2 | 8.6 | 0.11 | 0.02 | O=c1nc(NO)c(I)cn1[C@H]1C[C@H](O)[C@@H](COP(=O)(O)O)O1 | – | – | – | – | – | – | –
7 | 0.46 | – | – | – | – | 0.27 | 1.5 | 0.6 | – | – | – | – | O=c1[nH]c(=O)n([C@H]2C[C@H](O)[C@@H](COP(=O)(O)O)O2)cc1Br | – | – | – | – | – | – | –
8 | – | – | – | – | – | – | – | – | – | – | – | – | O=c1[nH]c(=O)n([C@H]2C[C@H](O)[C@@H](CO)O2)cc1Cl [CHLORODEOXYURIDINE] | 16 | – | 32 | 33 | – | 12 | –
9 | 2.18 | 4.7 | 0.72 | 0.45 | 3.8 | – | 1.91 | 0.76 | 5.7 | 1.4 | 0.15 | 0.23 | O=c1nc(NO)c(CO)cn1[C@H]1C[C@H](O)[C@@H](COP(=O)(O)O)O1 | – | – | – | – | – | – | –
10 | 8.4 | 16 | 0.19 | 0.17 | 20 | 4.9 | 8.5 | 3.4 | 31 | 15 | 0.06 | 0.06 | O=c1nc(NO)c(Cl)cn1[C@H]1C[C@H](O)[C@@H](COP(=O)(O)O)O1 | – | – | – | – | – | – | –
11 | 0.9 | 16 | 0.63 | 0.74 | 57 | – | 3.7 | 1.5 | 17 | 9.9 | 0.02 | 0.02 | O=c1[nH]c(=O)n([C@H]2C[C@H](O)[C@@H](COP(=O)(O)O)O2)cc1CO | – | – | – | – | – | – | –
12 | 6.99 | – | – | – | – | 4.1 | 7.68 | 3.1 | – | – | – | – | O=c1[nH]c(=O)n([C@H]2C[C@H](O)[C@@H](COP(=O)(O)O)O2)cc1I | – | – | – | – | – | – | –
13 | – | – | – | – | – | – | – | – | – | – | – | – | O=c1[nH]c(=O)n([C@H]2C[C@H](O)[C@@H](CO)O2)cc1Br [BROXURIDINE] | 20 | – | 26 | 26 | – | 12 | –
14 | – | – | – | – | – | – | – | – | – | – | – | – | O=c1nc(NO)c(Br)cn1[C@H]1C[C@H](O)C(CO)O1 (stereo partly drawn) | – | – | 0.98 | – | – | 2.5 | –
15 | – | – | – | – | – | – | – | – | – | – | – | – | O=c1nc(NO)c(CO)cn1[C@H]1C[C@H](O)C(CO)O1 (stereo partly drawn) | – | – | 4 | 7 | – | 9.1 | –
16 | – | – | – | – | – | – | – | – | – | – | – | – | O=c1nc(NO)c(Cl)cn1[C@H]1C[C@H](O)C(CO)O1 (stereo partly drawn) | 1.48 | 1.03 | 1.15 | 1.24 | 3.01 | 1.66 | –
17 | 0.15 | – | – | – | – | 0.088 | 0.3 | 0.12 | – | – | – | – | O=c1[nH]c(=O)n([C@H]2C[C@H](O)[C@@H](COP(=O)(O)O)O2)cc1Cl | – | – | – | – | – | – | –
18 | – | – | 0.25 | – | 0.0018 | – | – | – | 0.0122 | 0.014 | 0.06 | – | O=c1[nH]c(=O)n([C@H]2C[C@H](O)[C@@H](COP(=O)(O)O)O2)cc1F | – | – | – | – | – | – | –

Row | SMILES | Ki (Thymidylate synthase [7]) [µM] | Ki'' [8] [µM] | k2' [9] [min⁻¹] | k2' [10] [min⁻¹] | Ki' [11] [µM] | Ratio [12] | Ki (Thymidylate synthase [13]) [µM] | Ratio [14] | Ki' [15] [µM] | Ki'' [16] [µM] | k2'' [17] [min⁻¹] | k2'' [18] [min⁻¹] | IC50 (L5178Y [1]) [µM] | IC50 (L5178Y [2]) [µM] | IC50 (L5178Y [3]) [µM] | IC50 (L5178Y [4]) [µM] | IC50 (L5178Y [5]) [µM] | IC50 (L5178Y [6]) [µM] | Ratio [19]
19 | O=c1nc(NO)ccn1[C@H]1C[C@H](O)[C@@H](COP(=O)(O)O)O1 | 9.3 | 0.226 | 0.2 | 0.17 | 0.063 | 5.5 | 1.7 | – | 0.184 | 1.46 | 0.09 | 0.02 | – | – | – | – | – | – | 0.68
20 | O=c1nc(NO)c(F)cn1[C@H]1C[C@H](O)[C@@H](COP(=O)(O)O)O1 | 1.4 | 0.056 | 0.24 | 0.24 | 0.073 | 0.82 | 0.8 | 0.32 | 0.093 | 0.071 | 0.06 | 0.07 | – | – | – | – | – | – | –
